Assay results as given in article PMC8602434 (Drugs in R&D, 2021).

Assay: Healthy volunteers, single-dose arm, sc
Type: in vivo
Details: human; for half-life: t½
Summary of the method: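 Double-blind single abdominal sc injection at 0.1, 0.5, 1, 3 or 5 mg versus placebo. Cohorts of six or eight subjects; the 0.1 mg cohort had 4 active and 2 placebo. Serial blood sampling to 48 h post-dose. Plasma assayed by validated bioanalytical method. Noncompartmental analysis: Cmax, tmax, t½, AUC (linear trapezoidal to last quantifiable concentration), AUC∞, CL/F. AEs recorded.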

[1] = both, plasma, sc, 0.1 mg, single 0.1 mg sc, mean (SD), n=4
[2] = both, plasma, sc, 0.5 mg, single 0.5 mg sc, mean (SD), n=4
[3] = both, plasma, sc, 1 mg, single 1.0 mg sc, mean (SD), n=6
[4] = both, plasma, sc, 3 mg, single 3.0 mg sc, median, n=6
[5] = both, plasma, sc, 5 mg, single 5.0 mg sc, mean (SD), n=6
[6] = single 0.1 mg sc, geometric mean, n=4
[7] = single 0.1 mg sc, mean (SD), n=4
[8] = single 0.5 mg sc, geometric mean, n=2
[9] = single 0.5 mg sc, geometric mean, n=4

Work on `CCCC[C@H](NC(C)=O)C(=O)N[C@H]1CCC(=O)NC[C@@H](C(=O)N[C@@H](Cc2c[nH]c3ccccc23)C(N)=O)NC(=O)[C@H](CCCNC(=N)N)NC(=O)[C@@H](Cc2ccccc2)NC(=O)[C@H](Cc2c[nH]cn2)NC1=O` [PL8177] yielded an AUC(0-t) (both, plasma, sc, 0.1 mg) of 2.7 ng·h/mL, a tmax (both, plasma, sc, 0.1 mg) of 0.6 h and an AUC(0-inf) [1] of 3.5 ng·h/mL. It also gave a CL/F (both, plasma, sc, 0.1 mg, CL/F, single 0.1 mg sc, mean (SD), n=4) of 497 mL/min, a Cmax (both, plasma, sc, 0.1 mg, Cmax, single 0.1 mg sc, mean (SD), n=4) of 2.3 ng/mL and a Vd/F (both, plasma, sc, 0.1 mg, Vd/F, single 0.1 mg sc, mean (SD), n=4) of 36.1 L. The half-life [1] was 0.9 h, the AUC(0-t) (both, plasma, sc, 0.5 mg) was 19.9 ng·h/mL and the tmax (both, plasma, sc, 0.5 mg) was 0.5 h. It also gave an AUC(0-inf) [2] of 22.4 ng·h/mL, a CL/F (both, plasma, sc, 0.5 mg, CL/F, single 0.5 mg sc, mean (SD), n=4) of 477 mL/min and a Cmax (both, plasma, sc, 0.5 mg, Cmax, single 0.5 mg sc, mean (SD), n=4) of 8.2 ng/mL. The Vd/F (both, plasma, sc, 0.5 mg, Vd/F, single 0.5 mg sc, mean (SD), n=2) was 74.4 L, the half-life [2] was 2.8 h and the AUC(0-t) (both, plasma, sc, 1 mg) was 40.3 ng·h/mL. For the same molecule, the tmax (both, plasma, sc, 1 mg) was 0.6 h, the AUC(0-inf) [3] was 46.2 ng·h/mL and the CL/F (both, plasma, sc, 1 mg, CL/F, single 1.0 mg sc, mean (SD), n=6) was 382 mL/min. The Cmax (both, plasma, sc, 1 mg, Cmax, single 1.0 mg sc, mean (SD), n=6) was 17.4 ng/mL, the Vd/F (both, plasma, sc, 1 mg, Vd/F, single 1.0 mg sc, mean (SD), n=3) was 173 L and the Vd/F (both, plasma, sc, 1 mg, Vd/F, single 1.0 mg sc, median, n=3) was 186 L. For the same molecule, the half-life [3] was 6.7 h, the AUC(0-t) (both, plasma, sc, 3 mg) was 137 ng·h/mL and the AUC(0-inf) [4] was 163 ng·h/mL. The CL/F (both, plasma, sc, 3 mg, CL/F, single 3.0 mg sc, mean (SD), n=6) was 322 mL/min, the CL/F (both, plasma, sc, 3 mg, CL/F, single 3.0 mg sc, median, n=6) was 307 mL/min and the Cmax (both, plasma, sc, 3 mg, Cmax, single 3.0 mg sc, median, n=6) was 49.1 ng/mL. For the same molecule, the Vd/F (both, plasma, sc, 3 mg, Vd/F, single 3.0 mg sc, mean (SD), n=4) was 375 L, the Vd/F (both, plasma, sc, 3 mg, Vd/F, single 3.0 mg sc, median, n=4) was 394 L and the half-life (both, plasma, sc, 3 mg, single 3.0 mg sc, geometric mean, n=6) was 15.2 h. The half-life (both, plasma, sc, 3 mg, single 3.0 mg sc, mean (SD), n=6) was 19.5 h, the half-life [4] was 12.3 h and the AUC(0-t) (both, plasma, sc, 5 mg) was 226 ng·h/mL. For the same molecule, the tmax (both, plasma, sc, 5 mg) was 0.8 h, the AUC(0-inf) [5] was 240 ng·h/mL and the CL/F (both, plasma, sc, 5 mg, CL/F, single 5.0 mg sc, mean (SD), n=6) was 355 mL/min. For the same molecule, the Cmax (both, plasma, sc, 5 mg, Cmax, single 5.0 mg sc, mean (SD), n=6) was 87.8 ng/mL, the Vd/F (both, plasma, sc, 5 mg, Vd/F, single 5.0 mg sc, mean (SD), n=6) was 502 L and the half-life [5] was 16.3 h. The “Median time for last measurable concentration” value (shortened to “Median time”) (0.1-mg dose) was 2 h, the “Median time” value (0.5-mg dose) was 6 h and the “Median time” value (1-mg dose) was 16 h. For the same molecule, the “Median time” value (3-mg dose) was 30 h, the “Median time” value (5-mg dose) was 48 h and the “AUC0–t” value [6] was 2.6 ng·h/mL. For the same molecule, the “AUC∞” value [6] was 3.4 ng·h/mL, the “AUC∞/dose” value [6] was 34.2 ng·h/mL/mg and the CL/F [6] was 487 mL/min. It also gave a Cmax [6] of 2.2 ng/mL, a Cmax/dose [6] of 22.1 ng/mL/mg and a t½ [6] of 0.8 h. The “AUC∞/dose” value [7] was 34.9 (7.82) ng·h/mL/mg, the Cmax/dose [7] was 23.4 (10.1) ng/mL/mg and the “AUC0–t” value (single 0.1 mg sc, median, n=4) was 2.6 ng·h/mL. For the same molecule, the “AUC∞” value (single 0.1 mg sc, median, n=4) was 3.5 ng·h/mL, the “AUC∞/dose” value (single 0.1 mg sc, median, n=4) was 35.3 ng·h/mL/mg and the CL/F (single 0.1 mg sc, median, n=4) was 475 mL/min. The Cmax (single 0.1 mg sc, median, n=4) was 1.9 ng/mL, the Cmax/dose (single 0.1 mg sc, median, n=4) was 18.9 ng/mL/mg and the Vd/F (single 0.1 mg sc, median, n=4) was 36.6 L. The t½ (single 0.1 mg sc, median, n=4) was 0.8 h, the “AUC∞/dose” value [8] was 50.4 ng·h/mL/mg and the Vd/F [8] was 74.1 L. For the same molecule, the “AUC0–t” value [9] was 16.8 ng·h/mL, the “AUC∞” value [9] was 19.4 ng·h/mL and the CL/F [9] was 430 mL/min. For the same molecule, the Cmax [9] was 7.6 ng/mL, the Cmax/dose [9] was 15.3 ng/mL/mg and the t½ [9] was 2.6 h. The “AUC∞/dose” value (single 0.5 mg sc, mean (SD), n=2) was 59.9 (45.8) ng·h/mL/mg.
